The assay concerns Bladder 5637 cells viability, CellTiter-Glo, 72 h. Briefly: cytotoxicity in 5637 bladder cells, dose response, cytotoxicity control for bacterial capsule biogenesis inhibitors, cell-based, set 2 (AID 504769). In a few lines: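 Test system: bladder carcinoma 5637 cell line; benchmarks: Hyamine as cytotoxic control, untreated cells as reference; evaluation: percent viability versus mean untreated cell control, fitted CC50; dosing: eight concentrations, 2.3–300 µM; signal: CellTiter-Glo luminescence; incubation: 72 h compound exposure; repeats: duplicates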
Consider `O=C(Nc1nc2c(F)cc(F)cc2s1)c1ccncc1`, for which the CC50 (commonly the concentration giving 50% cytotoxicity) was 71.8 µM. `Cc1cc(C)c2nc(NC(=O)c3ccccn3)sc2c1`: the CC50 is 6.19 µM.

On to `O=C(Nc1nc2ccc(F)cc2s1)c1ccccn1`, for which the CC50 is 3.32 µM.

For `O=C(Nc1nc2ccccc2s1)c1cccnc1`, the 50% cytotoxic concentration (CC50) was 129 µM. Regarding `O=C(Nc1nc2c(Cl)cc(Cl)cc2s1)c1ccccn1`, the CC50 is 3.55 µM. With `O=C(Nc1nc2c(F)cccc2s1)c1ccccn1`, the CC50 was 2.56 µM.

Consider `O=C(Nc1nc2c(F)cc(F)cc2s1)c1ccccc1`, for which the CC50 was 30.9 µM. Then `O=C(Nc1nc2ccccc2s1)c1ccncc1`, with 104 µM.

Source of the values: PubChem BioAssay AID504769 (Southern Research Specialized Biocontainment Screening …, 2011).
